Data taken from ChEMBL document CHEMBL1151702, “Using an aryl phenanthroimidazole moiety as a conjugated flexible intercalator to improve the hybridization efficiency of a triplex-forming oligonucleotide” (Bioorg Med Chem, 2008).

Key:
Format in all cases: nucleic-acid assay
Nucleic Acid [1] = test: Binding affinity to synthetic oligonucleotide ON19 at 1.0 uM at pH 7.2 by thermal denaturation study
Summary of the method: (§1)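 Duplex melting: complementary strands at 1.0 µM each in 20 mM sodium cacodylate, 100 mM NaCl, 10 mM MgCl₂, at the pH of the line. Annealed at 80 °C for 5 min, then cooled to 5 °C and held 30 min. UV absorbance read at 260 nm with heating at 1.0 °C/min; Tm is the maximum of the first-derivative curve.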

Nucleic Acid [2] = test: Binding affinity to synthetic double stranded DNA D1 at 1.5 uM at pH 7.2 by thermal denaturation study
Summary of the method: (§2)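 Parallel triplex melting: target duplex assembled from strands at 1.0 µM each, TFO third strand added at 1.5 µM. Buffer 20 mM sodium cacodylate, 100 mM NaCl, 10 mM MgCl₂, at the pH of the line. Samples heated to 80 °C for 5 min, cooled to 5 °C and held 30 min. Absorbance read at 260 nm while heating at 1.0 °C/min; Tm taken as the first-derivative maximum.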

Nucleic Acid [3] = test: Binding affinity to synthetic double stranded DNA D1 at 1.5 uM at pH 6.0 by thermal denaturation study; summary of the method: as §2
Nucleic Acid [4] = test: Binding affinity to synthetic double stranded DNA D2 at 1.5 uM at pH 6.0 by thermal denaturation study; summary of the method: as §2
Nucleic Acid [5] = test: Binding affinity to synthetic double stranded DNA D1 at 1.5 uM at pH 5.0 by thermal denaturation study; summary of the method: as §2
Nucleic Acid [6] = test: Binding affinity to synthetic double stranded DNA D3 at 1.5 uM at pH 6.0 by thermal denaturation study; summary of the method: as §2
Nucleic Acid [7] = test: Binding affinity to synthetic oligonucleotide ON20 at 1.0 uM at pH 7.0 by thermal denaturation study
Summary of the method: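 DNA/RNA antiparallel duplex: each strand at 1.0 µM in 10 mM sodium phosphate, 140 mM NaCl, 1 mM EDTA, pH 7.0. Heated to 80 °C for 5 min, cooled to 5 °C and held 30 min. Absorbance followed at 260 nm during a 1.0 °C/min temperature ramp; Tm is the first-derivative maximum.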

Nucleic Acid [8] = test: Binding affinity to synthetic oligonucleotide ON18 at 1.0 uM at pH 6.0 by thermal denaturation study; summary of the method: as §1
Nucleic Acid [9] = test: Binding affinity to synthetic oligonucleotide ON19 at 1.0 uM at pH 6.0 by thermal denaturation study; summary of the method: as §1
Nucleic Acid [10] = test: Binding affinity to synthetic double stranded DNA D4 at 1.5 uM at pH 6.0 by thermal denaturation study; summary of the method: as §2

Cc1cn([C@H]2C[C@H](OP(=O)(O)OC[C@H]3O[C@@H](n4cc(C)c(=O)[nH]c4=O)C[C@@H]3OP(=O)(O)OC[C@H]3O[C@@H](n4cc(C)c(=O)[nH]c4=O)C[C@@H]3OP(=O)(O)OC[C@H]3O[C@@H](n4ccc(N)nc4=O)C[C@@H]3OP(=O)(O)OC[C@H]3O[C@@H](n4cc(C)c(=O)[nH]c4=O)C[C@@H]3OP(=O)(O)OC[C@H]3O[C@@H](n4cc(C)c(=O)[nH]c4=O)C[C@@H]3OP(=O)(O)OC[C@H]3O[C@@H](n4cc(C)c(=O)[nH]c4=O)C[C@@H]3O[PH](O)(O)OC[C@H]3O[C@@H](n4cc(C)c(=O)[nH]c4=O)C[C@@H]3OP(=O)(O)OC[C@H]3O[C@@H](n4cc(C)c(=O)[nH]c4=O)C[C@@H]3OP(=O)(O)OC[C@H]3O[C@@H](n4cc(C)c(=O)[nH]c4=O)C[C@@H]3O)[C@@H](COP(=O)(O)O[C@H]3C[C@H](n4ccc(N)nc4=O)O[C@@H]3COP(=O)(O)O[C@H]3C[C@H](n4ccc(N)nc4=O)O[C@@H]3COP(=O)(O)O[C@H]3C[C@H](n4ccc(N)nc4=O)O[C@@H]3COP(=O)(O)O[C@H]3C[C@H](n4ccc(N)nc4=O)O[C@@H]3CO)O2)c(=O)[nH]c1=O
Tm (Nucleic Acid [1]): 49.5 °C
Tm (Nucleic Acid [2]): < 5 °C
Tm (Nucleic Acid [3]): 28 °C
Tm (Nucleic Acid [4]): < 5 °C
Tm (Nucleic Acid [5]): 55 °C
Tm (Nucleic Acid [6]): < 5 °C
Tm (Nucleic Acid [7]): 52 °C
Tm (Nucleic Acid [8]): 19 °C
Tm (Nucleic Acid [9]): 49.5 °C
Tm (Nucleic Acid [10]): < 5 °C

Cc1cn([C@H]2C[C@H](OP(=O)(O)OC[C@H]3O[C@@H](n4ccc(N)nc4=O)C[C@@H]3OP(=O)(O)OC[C@H]3O[C@@H](n4cc(C)c(=O)[nH]c4=O)C[C@@H]3OP(=O)(O)OC[C@H]3O[C@@H](n4cc(C)c(=O)[nH]c4=O)C[C@@H]3OP(=O)(O)OC[C@H]3O[C@@H](n4cc(C)c(=O)[nH]c4=O)C[C@@H]3O[PH](O)(O)OC[C@H]3O[C@@H](n4cc(C)c(=O)[nH]c4=O)C[C@@H]3OP(=O)(O)OC[C@H]3O[C@@H](n4cc(C)c(=O)[nH]c4=O)C[C@@H]3OP(=O)(O)OC[C@H]3O[C@@H](n4cc(C)c(=O)[nH]c4=O)C[C@@H]3O)[C@@H](COC[C@H](CCOc3ccc(-c4ncc[nH]4)c4ccccc34)OP(=O)(O)O[C@H]3C[C@H](n4cc(C)c(=O)[nH]c4=O)O[C@@H]3COP(=O)(O)O[C@H]3C[C@H](n4cc(C)c(=O)[nH]c4=O)O[C@@H]3COP(=O)(O)O[C@H]3C[C@H](n4ccc(N)nc4=O)O[C@@H]3COP(=O)(O)O[C@H]3C[C@H](n4ccc(N)nc4=O)O[C@@H]3COP(=O)(O)O[C@H]3C[C@H](n4ccc(N)nc4=O)O[C@@H]3COP(=O)(O)O[C@H]3C[C@H](n4ccc(N)nc4=O)O[C@@H]3CO)O2)c(=O)[nH]c1=O
Tm (Nucleic Acid [3]): 10.5 °C
Tm (Nucleic Acid [5]): 33 °C

Cc1cn([C@H]2C[C@H](OP(=O)(O)OC[C@H]3O[C@@H](n4ccc(N)nc4=O)C[C@@H]3OP(=O)(O)OC[C@H]3O[C@@H](n4cc(C)c(=O)[nH]c4=O)C[C@@H]3OP(=O)(O)OC[C@H]3O[C@@H](n4cc(C)c(=O)[nH]c4=O)C[C@@H]3OP(=O)(O)OC[C@H]3O[C@@H](n4cc(C)c(=O)[nH]c4=O)C[C@@H]3O[PH](O)(O)OC[C@H]3O[C@@H](n4cc(C)c(=O)[nH]c4=O)C[C@@H]3OP(=O)(O)OC[C@H]3O[C@@H](n4cc(C)c(=O)[nH]c4=O)C[C@@H]3OP(=O)(O)OC[C@H]3O[C@@H](n4cc(C)c(=O)[nH]c4=O)C[C@@H]3O)[C@@H](COC[C@H](COCc3ccc(C#Cc4ccc5ccc6cccc7ccc4c5c67)cc3)OP(=O)(O)O[C@H]3C[C@H](n4cc(C)c(=O)[nH]c4=O)O[C@@H]3COP(=O)(O)O[C@H]3C[C@H](n4cc(C)c(=O)[nH]c4=O)O[C@@H]3COP(=O)(O)O[C@H]3C[C@H](n4ccc(N)nc4=O)O[C@@H]3COP(=O)(O)O[C@H]3C[C@H](n4ccc(N)nc4=O)O[C@@H]3COP(=O)(O)O[C@H]3C[C@H](n4ccc(N)nc4=O)O[C@@H]3COP(=O)(O)O[C@H]3C[C@H](n4ccc(N)nc4=O)O[C@@H]3CO)O2)c(=O)[nH]c1=O
Tm (Nucleic Acid [1]): 45.5 °C
Tm (Nucleic Acid [2]): 28 °C
Tm (Nucleic Acid [3]): 45.5 °C
Tm (Nucleic Acid [4]): 27 °C
Tm (Nucleic Acid [5]): 59 °C
Tm (Nucleic Acid [6]): 34.5 °C
Tm (Nucleic Acid [8]): 33.5 °C
Tm (Nucleic Acid [9]): 46.5 °C
Tm (Nucleic Acid [10]): 28.5 °C

Cc1cn([C@H]2C[C@H](OP(=O)(O)OC[C@H]3O[C@@H](n4ccc(N)nc4=O)C[C@@H]3OP(=O)(O)OC[C@H]3O[C@@H](n4cc(C)c(=O)[nH]c4=O)C[C@@H]3OP(=O)(O)OC[C@H]3O[C@@H](n4cc(C)c(=O)[nH]c4=O)C[C@@H]3OP(=O)(O)OC[C@H]3O[C@@H](n4cc(C)c(=O)[nH]c4=O)C[C@@H]3O[PH](O)(O)OC[C@H]3O[C@@H](n4cc(C)c(=O)[nH]c4=O)C[C@@H]3OP(=O)(O)OC[C@H]3O[C@@H](n4cc(C)c(=O)[nH]c4=O)C[C@@H]3OP(=O)(O)OC[C@H]3O[C@@H](n4cc(C)c(=O)[nH]c4=O)C[C@@H]3O)[C@@H](COC[C@H](CCOc3ccc(-c4nc5c6ccccc6c6ccccc6c5[nH]4)cc3)OP(=O)(O)O[C@H]3C[C@H](n4cc(C)c(=O)[nH]c4=O)O[C@@H]3COP(=O)(O)O[C@H]3C[C@H](n4cc(C)c(=O)[nH]c4=O)O[C@@H]3COP(=O)(O)O[C@H]3C[C@H](n4ccc(N)nc4=O)O[C@@H]3COP(=O)(O)O[C@H]3C[C@H](n4ccc(N)nc4=O)O[C@@H]3COP(=O)(O)O[C@H]3C[C@H](n4ccc(N)nc4=O)O[C@@H]3COP(=O)(O)O[C@H]3C[C@H](n4ccc(N)nc4=O)O[C@@H]3CO)O2)c(=O)[nH]c1=O
Tm (Nucleic Acid [1]): 50.5 °C
Tm (Nucleic Acid [2]): 26 °C
Tm (Nucleic Acid [3]): 46.5 °C
Tm (Nucleic Acid [4]): 23 °C
Tm (Nucleic Acid [5]): 59.5 °C
Tm (Nucleic Acid [6]): 29.5 °C
Tm (Nucleic Acid [7]): 53 °C
Tm (Nucleic Acid [8]): 31.5 °C
Tm (Nucleic Acid [9]): 50.5 °C
Tm (Nucleic Acid [10]): 31.5 °C

Cc1cn([C@H]2C[C@H](OP(=O)(O)OC[C@H]3O[C@@H](n4ccc(N)nc4=O)C[C@@H]3OP(=O)(O)OC[C@H]3O[C@@H](n4cc(C)c(=O)[nH]c4=O)C[C@@H]3OP(=O)(O)O[C@@H](CCOc3ccc(-c4nc5c6ccccc6c6ccccc6c5[nH]4)c4ccccc34)COC[C@H]3O[C@@H](n4cc(C)c(=O)[nH]c4=O)C[C@@H]3OP(=O)(O)OC[C@H]3O[C@@H](n4cc(C)c(=O)[nH]c4=O)C[C@@H]3O[PH](O)(O)OC[C@H]3O[C@@H](n4cc(C)c(=O)[nH]c4=O)C[C@@H]3OP(=O)(O)OC[C@H]3O[C@@H](n4cc(C)c(=O)[nH]c4=O)C[C@@H]3OP(=O)(O)OC[C@H]3O[C@@H](n4cc(C)c(=O)[nH]c4=O)C[C@@H]3O)[C@@H](COC[C@H](CCOc3ccc(-c4nc5c6ccccc6c6ccccc6c5[nH]4)c4ccccc34)OP(=O)(O)O[C@H]3C[C@H](n4cc(C)c(=O)[nH]c4=O)O[C@@H]3COP(=O)(O)O[C@H]3C[C@H](n4cc(C)c(=O)[nH]c4=O)O[C@@H]3COP(=O)(O)O[C@H]3C[C@H](n4ccc(N)nc4=O)O[C@@H]3COP(=O)(O)O[C@H]3C[C@H](n4ccc(N)nc4=O)O[C@@H]3COP(=O)(O)O[C@H]3C[C@H](n4ccc(N)nc4=O)O[C@@H]3COP(=O)(O)O[C@H]3C[C@H](n4ccc(N)nc4=O)O[C@@H]3CO)O2)c(=O)[nH]c1=O
Tm (Nucleic Acid [1]): 38.5 °C
Tm (Nucleic Acid [2]): 15 °C
Tm (Nucleic Acid [3]): 46.5 °C
Tm (Nucleic Acid [4]): 24 °C
Tm (Nucleic Acid [6]): 33.5 °C
Tm (Nucleic Acid [7]): 42.5 °C
Tm (Nucleic Acid [8]): 20.5 °C
Tm (Nucleic Acid [9]): 38.5 °C
Tm (Nucleic Acid [10]): 17.5 °C

Cc1cn([C@H]2C[C@H](OP(=O)(O)OC[C@H]3O[C@@H](n4ccc(N)nc4=O)C[C@@H]3OP(=O)(O)OC[C@H]3O[C@@H](n4cc(C)c(=O)[nH]c4=O)C[C@@H]3OP(=O)(O)OC[C@H]3O[C@@H](n4cc(C)c(=O)[nH]c4=O)C[C@@H]3OP(=O)(O)OC[C@H]3O[C@@H](n4cc(C)c(=O)[nH]c4=O)C[C@@H]3O[PH](O)(O)OC[C@H]3O[C@@H](n4cc(C)c(=O)[nH]c4=O)C[C@@H]3OP(=O)(O)OC[C@H]3O[C@@H](n4cc(C)c(=O)[nH]c4=O)C[C@@H]3OP(=O)(O)OC[C@H]3O[C@@H](n4cc(C)c(=O)[nH]c4=O)C[C@@H]3O)[C@@H](COC[C@H](CCOc3ccc(-c4nc5c6ccccc6c6ccccc6c5[nH]4)c4ccccc34)OP(=O)(O)O[C@H]3C[C@H](n4cc(C)c(=O)[nH]c4=O)O[C@@H]3COP(=O)(O)O[C@H]3C[C@H](n4cc(C)c(=O)[nH]c4=O)O[C@@H]3COP(=O)(O)O[C@H]3C[C@H](n4ccc(N)nc4=O)O[C@@H]3COP(=O)(O)O[C@H]3C[C@H](n4ccc(N)nc4=O)O[C@@H]3COP(=O)(O)O[C@H]3C[C@H](n4ccc(N)nc4=O)O[C@@H]3COP(=O)(O)O[C@H]3C[C@H](n4ccc(N)nc4=O)O[C@@H]3CO)O2)c(=O)[nH]c1=O
Tm (Nucleic Acid [1]): 46 °C
Tm (Nucleic Acid [2]): 18.5 °C
Tm (Nucleic Acid [3]): 40.5 °C
Tm (Nucleic Acid [4]): 16.5 °C
Tm (Nucleic Acid [5]): 55 °C
Tm (Nucleic Acid [6]): 21 °C
Tm (Nucleic Acid [7]): 49.5 °C
Tm (Nucleic Acid [8]): 21.5 °C
Tm (Nucleic Acid [9]): 46.5 °C
Tm (Nucleic Acid [10]): 25.5 °C
